Values joined by “and” are separate entries in the source; they are usually repeats but may differ in a detail not shown here. Equal entries are not always repeated. Where two headings read alike, the source gives them in different places.
Legend:
[1] = format: in vivo, human; settings: for half-life / Cmax / AUC(0-t) / AUC(0-inf): human, plasma; for AUC(0-t): Uncorrected AUC0-last; for AUC(0-t) / AUC(0-inf) / % AUC0-∞ extrapolated from AUC0-last / AUC0-∞ corrected for TBW-normalized dose / CL/F normalized to TBW / Cmax corrected for LBW-normalized dose / Cmax corrected for TBW-normalized dose / Vd/F normalized to TBW: mean ± SD; for AUC(0-inf): Uncorrected AUC0-∞; for tlag: median (range)
How it was run: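 Fasted obese children 6–17 y, CYP2C19-genotyped (*2, *3, *4, *17; classed EM/IM/PM), received a single oral dose of ~1.2 mg/kg LBW. Catheter blood was drawn predose, half-hourly 0.5–4 h, and at 6 and 8 h, plus 12 h for PMs. Parent and sulfone metabolite were measured by validated LC-MS/MS in duplicate, using the mean. Noncompartmental analysis: λz from ≥3 terminal points, linear trapezoidal AUC, AUCinf = AUClast + CT/λz; Cmax and AUC corrected to 1 mg/kg TBW or LBW dose.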

[2] = historical nonobese peers, mean ± SD, ref Ward et al.[22], cited from earlier work
Safety and tolerability = format: in vivo, human
[3] = both, oral, obese, age 6–11 y (n = 18)
[4] = both, oral, obese, age 12–17 y (n = 21)
[5] = non-PMs, Morbidly obese (BMI >99%), mean (SD)
[6] = non-PMs, obesity status Obese (BMI ≥95%), mean (SD)
[7] = obese non-PMs, ALT High (>Q3), mean (SD)
[8] = obese non-PMs, ALT Low (<Q1), mean (SD)
[9] = obese non-PMs, AST High (>Q3), mean (SD)
[10] = obese non-PMs, AST Low (<Q1), mean (SD)
[11] = obese non-PMs, Female, mean (SD)
[12] = obese non-PMs, Waist:hip ratio High (>Q3), mean (SD)
[13] = obese non-PMs, Waist:hip ratio Low (<Q1), mean (SD)
[14] = obese, 2C19 genotype EM, mean (SD)
[15] = obese, 2C19 genotype IM, mean (SD)
[16] = obese, age 6–11 y, non-PMs, mean, SD

half-life ([1]; both, im, t1/2, obese, 2C19 genotype IM, mean (SD)): 63 min
Cmax ([1]; both, oral): 4100 ± 1180 ng/mL
AUC(0-t) [1, 3]: 6170 ± 2170 ng·h/mL
AUC(0-t) [1, 4]: 7470 ± 2800 ng·h/mL
AUC(0-inf) [1, 3]: 6260 ± 2260 ng·h/mL
AUC(0-inf) [1, 4]: 7690 ± 3450 ng·h/mL
half-life ([1]; both, oral, t1/2, non-PMs, Morbidly obese (BMI >99%), mean (SD)): 61.8 min
half-life ([1]; both, oral, t1/2, non-PMs, obesity status Obese (BMI ≥95%), mean (SD)): 58.2 min
half-life ([1]; both, oral, t1/2, obese, 2C19 genotype EM, mean (SD)): 57 min
half-life ([1]; both, oral, t1/2, obese, age 12–17 y, mean, SD): 64.8 ± 15.6 min
Cmax ([1]; both, po): 4270 ± 1430 ng/mL
half-life ([1]; female, oral, t1/2, obese non-PMs, mean (SD)): 61.8 min
half-life ([1]; male, oral, t1/2, obese non-PMs, mean (SD)): 57 min
AUC0-∞ corrected for LBW-normalized dose [1, 5]: 6.17 (1.89) mcg*h/mL/1 mg/kg LBW
CL/F normalized by LBW [1, 5]: 0.18 (0.06) L/h/kg LBW
Vd/F normalized by LBW [1, 5]: 0.25 (0.05) L/kg LBW
AUC0-∞ corrected for LBW-normalized dose [1, 6]: 6.36 (2.97) mcg*h/mL/1 mg/kg LBW
CL/F normalized by LBW [1, 6]: 0.20 (0.11) L/h/kg LBW
Vd/F normalized by LBW [1, 6]: 0.25 (0.09) L/kg LBW
Vd/F normalized by LBW ([1]; obese non-PMs, Female (n = 18), mean (SD)): 0.28 (0.08) L/kg LBW
Vd/F normalized by LBW ([1]; obese non-PMs, Female (n = 18), mean (SD), listed as Pantoprazole): 0.28 [0.08] L/kg LBW
AUC0-∞ corrected for LBW-normalized dose [1, 11]: 6.03 (3.20) mcg*h/mL/1 mg/kg LBW
CL/F normalized by LBW [1, 11]: 0.21 (0.11) L/h/kg LBW
Vd/F normalized by LBW ([1]; obese non-PMs, Male (n = 17), mean (SD)): 0.22 (0.06) L/kg LBW
Vd/F normalized by LBW ([1]; obese non-PMs, Male (n = 17), mean (SD), listed as Pantoprazole): 0.22 [0.06] L/kg LBW
AUC0-∞ corrected for LBW-normalized dose ([1]; obese non-PMs, Male, mean (SD)): 6.57 (1.88) mcg*h/mL/1 mg/kg LBW
CL/F normalized by LBW ([1]; obese non-PMs, Male, mean (SD)): 0.17 (0.06) L/h/kg LBW
AUC0-∞ corrected for LBW-normalized dose [1, 12]: 6.63 (3.57) mcg*h/mL/1 mg/kg LBW
CL/F normalized by LBW [1, 12]: 0.20 (0.13) L/h/kg LBW
Vd/F normalized by LBW [1, 12]: 0.24 (0.09) L/kg LBW
AUC0-∞ corrected for LBW-normalized dose [1, 13]: 5.76 (2.31) mcg*h/mL/1 mg/kg LBW
CL/F normalized by LBW [1, 13]: 0.20 (0.09) L/h/kg LBW
Vd/F normalized by LBW [1, 13]: 0.28 (0.08) L/kg LBW
AUC0-∞ corrected for LBW-normalized dose [1, 14]: 5.09 (1.81) mcg*h/mL/1 mg/kg LBW
CL/F normalized by LBW [1, 14]: 0.23 (0.10) L/h/kg LBW
Vd/F normalized by LBW [1, 14]: 0.29 (0.07) L/kg LBW
AUC0-∞ corrected for LBW-normalized dose [1, 15]: 7.90 (2.72) mcg*h/mL/1 mg/kg LBW
CL/F normalized by LBW [1, 15]: 0.14 (0.05) L/h/kg LBW
Vd/F normalized by LBW [1, 15]: 0.20 (0.04) L/kg LBW
tlag ([1]; obese, age 6–11 y (n = 18), single oral dose): 1.5 (1.0–3) h
% AUC0-∞ extrapolated from AUC0-last ([1]; obese, age 6–11 y (n = 18)): 1.2 ± 1.6%
AUC0-∞ corrected for TBW-normalized dose ([1]; obese, age 6–11 y (n = 18)): 8.87 ± 4.00 mcg*h/mL/1 mg/kg TBW
CL/F normalized to TBW ([1]; obese, age 6–11 y (n = 18)): 0.14 ± 0.07 L/h/kg TBW
Cmax corrected for LBW-normalized dose ([1]; obese, age 6–11 y (n = 18)): 3.87 ± 1.39 mcg/mL/1 mg/kg LBW
Cmax corrected for TBW-normalized dose ([1]; obese, age 6–11 y (n = 18)): 5.99 ± 2.13 mcg/mL/1 mg/kg TBW
Vd/F normalized to TBW ([1]; obese, age 6–11 y (n = 18)): 0.16 ± 0.05 L/kg TBW
% AUC0-∞ extrapolated from AUC0-last ([1]; obese, age 12–17 y (n = 21)): 2.5 ± 3.3%
AUC0-∞ corrected for TBW-normalized dose ([1]; obese, age 12–17 y (n = 21)): 11.56 ± 4.81 mcg*h/mL/1 mg/kg TBW
CL/F normalized to TBW ([1]; obese, age 12–17 y (n = 21)): 0.10 ± 0.04 L/h/kg TBW
Cmax corrected for LBW-normalized dose ([1]; obese, age 12–17 y (n = 21)): 3.7 ± 0.99 mcg/mL/1 mg/kg LBW
Cmax corrected for TBW-normalized dose ([1]; obese, age 12–17 y (n = 21)): 6.23 ± 1.73 mcg/mL/1 mg/kg TBW
Vd/F normalized to TBW ([1]; obese, age 12–17 y (n = 21)): 0.14 ± 0.04 L/kg TBW
tlag ([1]; obese, age 12–17 y (n = 21)): 2.0 (1.0–8.0) h
AUC0-∞, PM relative to all the non-PMs ([1]; only CYP2C19 PM vs non-PMs, higher): greater than 2 fold
SMILES: COc1ccnc(C[S+]([O-])c2nc3ccc(OC(F)F)cc3[nH]2)c1OC (stereo not drawn) [pantoprazole]
half-life ([1]; both, oral, t1/2, obese non-PMs, ALT High (>Q3), mean (SD)): 57.6 min
half-life ([1]; both, oral, t1/2, obese non-PMs, ALT Low (<Q1), mean (SD)): 58.2 min
half-life ([1]; both, oral, t1/2, obese non-PMs, AST High (>Q3), mean (SD)): 51 min
half-life ([1]; both, oral, t1/2, obese non-PMs, AST Low (<Q1), mean (SD)): 63.6 min
AUC0-∞ corrected for LBW-normalized dose [1, 7]: 6.12 (2.08) mcg*h/mL/1 mg/kg LBW
CL/F normalized by LBW [1, 7]: 0.18 (0.07) L/h/kg LBW
Vd/F normalized by LBW [1, 7]: 0.25 (0.09) L/kg LBW
AUC0-∞ corrected for LBW-normalized dose [1, 8]: 5.75 (1.97) mcg*h/mL/1 mg/kg LBW
CL/F normalized by LBW [1, 8]: 0.19 (0.06) L/h/kg LBW
Vd/F normalized by LBW [1, 8]: 0.25 (0.04) L/kg LBW
AUC0-∞ corrected for LBW-normalized dose [1, 9]: 5.66 (1.40) mcg*h/mL/1 mg/kg LBW
CL/F normalized by LBW [1, 9]: 0.19 (0.06) L/h/kg LBW
Vd/F normalized by LBW [1, 9]: 0.23 (0.05) L/kg LBW
AUC0-∞ corrected for LBW-normalized dose [1, 10]: 6.04 (1.97) mcg*h/mL/1 mg/kg LBW
CL/F normalized by LBW [1, 10]: 0.19 (0.09) L/h/kg LBW
Vd/F normalized by LBW [1, 10]: 0.27 (0.06) L/kg LBW
AUC0-∞ corrected for LBW-normalized dose [1, 16]: 5.73 ± 2.48 mcg*h/mL/1 mg/kg LBW and 5.73 (2.48) mcg*h/mL/1 mg/kg LBW
CL/F normalized to LBW [1, 16]: 0.21 ± 0.11 L/h/kg LBW and 0.21 (0.11) L/h/kg LBW
Vd/F normalized to LBW [1, 16]: 0.25 ± 0.09 L/kg LBW and 0.25 (0.09) L/kg LBW
AUC0-∞ corrected for LBW-normalized dose ([1]; obese, age 12–17 y, mean, SD): 6.82 ± 2.70 mcg*h/mL/1 mg/kg LBW and 6.82 (2.70) mcg*h/mL/1 mg/kg LBW
CL/F normalized to LBW ([1]; obese, age 12–17 y, mean, SD): 0.17 ± 0.06 L/h/kg LBW and 0.17 (0.06) L/h/kg LBW
Vd/F normalized to LBW ([1]; obese, age 12–17 y, mean, SD): 0.25 ± 0.07 L/kg LBW and 0.25 (0.07) L/kg LBW
AUC0-∞ corrected for TBW-normalized dose ([2]; age 6–11 y (n = 13)): 3.1 ± 1.4 mcg*h/mL/1 mg/kg TBW
CL/F normalized to TBW ([2]; age 6–11 y (n = 13)): 0.40 ± 0.22 L/h/kg TBW
Cmax corrected for TBW-normalized dose ([2]; age 6–11 y (n = 13)): 2.1 ± 1.1 mcg/mL/1 mg/kg TBW
Uncorrected AUC0-∞ ([2]; age 6–11 y (n = 13)): 3800 ± 1800 ng·h/mL
Vd/F normalized to TBW ([2]; age 6–11 y (n = 13)): 0.40 ± 0.27 L/kg TBW
t1/2 ([2]; age 6–11 y (n = 13)): 42 ± 12 min
AUC0-∞ corrected for TBW-normalized dose ([2]; age 12–17 y (n = 11)): 6.9 ± 3.4 mcg*h/mL/1 mg/kg TBW
CL/F normalized to TBW ([2]; age 12–17 y (n = 11)): 0.18 ± 0.08 L/h/kg TBW
Cmax corrected for TBW-normalized dose ([2]; age 12–17 y (n = 11)): 3.7 ± 1.8 mcg/mL/1 mg/kg TBW
Uncorrected AUC0-∞ ([2]; age 12–17 y (n = 11)): 4300 ± 3100 ng·h/mL
Uncorrected Cmax ([2]; age 12–17 y (n = 11)): 2200 ± 1400 ng/mL
Vd/F normalized to TBW ([2]; age 12–17 y (n = 11)): 0.21 ± 0.06 L/kg TBW
t1/2 ([2]; age 12–17 y (n = 11)): 54 ± 18 min
Study participants with AEs (Safety and tolerability; 7 of the 41 study participants, nine AEs, single oral dose): 17%
Serious AEs (Safety and tolerability; 41 participants, single oral dose, follow-up day 10–13): No serious AEs
Severity of AEs (Safety and tolerability; all AEs): mild
AEs considered related to study drug (Safety and tolerability; two AEs (headache and hiccups)): 5%

Source: paper PMC5806153 (The Journal of pediatrics, 2018)
